Test results taken from article PMC4856055 (Journal of medicinal chemistry, 2015).
Values joined by “and” are separate entries in the source; they are usually repeats but may differ in a detail not shown here. Equal values may be shown once. Read-outs that look alike come from different tables or passages of the source.

Experiments:
[1] = target: PSMA (Homo sapiens, UniProt Q04609); assay: PSMA inhibitory activity, fluorescence-based Amplex red glutamic acid; format: biochemical; conditions: for Ki: LNCaP cell lysates, 4 µM NAAG, Cheng-Prusoff conversion
Summary of the method: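 LNCaP cell lysate was incubated with the test compound and NAAG substrate for 120 min. Glutamate released by NAAG hydrolysis was detected by a further 60 min incubation with Amplex red glutamic acid working solution, then fluorescence was read at excitation 490 nm and emission 642 nm. IC50 was taken from semilog inhibition curves and converted to Ki by Cheng-Prusoff. Assays were run in triplicate.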

[2] = tested on: PSMA+ PC3 PIP and PSMA– PC3 flu tumor xenografts; assay: Small animal PET or PET/CT imaging of tumor bearing mice; format: in vivo
[3] = tested on: PSMA+ PC3 PIP and PSMA– PC3 flu xenografts; format: in vivo, mice; conditions: for PIP:blood ratio / PIP:flu ratio / PIP:kidney ratio / PIP:muscle ratio / biodistribution, PC-3 PIP tumor / biodistribution, PC-3 flu tumor / biodistribution, bladder / biodistribution, blood / biodistribution, bone / biodistribution, fat / biodistribution, heart / biodistribution, kidney / biodistribution, large intestine / biodistribution, liver / biodistribution, lung / biodistribution, muscle / biodistribution, pancreas / biodistribution, small intestine / biodistribution, spleen / biodistribution, stomach: tumor bearing mice

Sequence of PSMA (Q04609 whole entry): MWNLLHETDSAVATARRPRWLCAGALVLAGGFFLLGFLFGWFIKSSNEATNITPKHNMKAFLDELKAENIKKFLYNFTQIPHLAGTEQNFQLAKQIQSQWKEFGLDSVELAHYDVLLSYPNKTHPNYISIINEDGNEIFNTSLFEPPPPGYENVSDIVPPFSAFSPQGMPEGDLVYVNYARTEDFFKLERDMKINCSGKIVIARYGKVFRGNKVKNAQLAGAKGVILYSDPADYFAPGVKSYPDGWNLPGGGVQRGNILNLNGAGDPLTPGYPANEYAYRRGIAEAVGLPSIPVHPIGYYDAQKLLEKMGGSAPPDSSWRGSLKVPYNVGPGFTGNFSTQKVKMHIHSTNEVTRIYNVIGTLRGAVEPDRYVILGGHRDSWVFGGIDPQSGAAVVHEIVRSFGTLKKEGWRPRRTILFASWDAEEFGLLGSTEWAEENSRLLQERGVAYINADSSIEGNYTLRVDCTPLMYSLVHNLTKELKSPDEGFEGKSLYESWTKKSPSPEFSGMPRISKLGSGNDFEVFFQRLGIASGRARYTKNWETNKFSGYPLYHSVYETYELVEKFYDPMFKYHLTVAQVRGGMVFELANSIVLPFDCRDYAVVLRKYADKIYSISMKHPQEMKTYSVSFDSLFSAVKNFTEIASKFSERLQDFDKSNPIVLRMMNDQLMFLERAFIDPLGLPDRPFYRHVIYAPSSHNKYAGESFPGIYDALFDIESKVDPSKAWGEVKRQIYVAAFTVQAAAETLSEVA

O=C(O)CC[C@H](NC(=O)O[C@@H](CCCCNC(=O)c1ccc(F)cc1)C(=O)O)C(=O)O [compound 12, (S)-2-(((((S)-1-Carboxy-5-(4-fluorobenzamido)pentyl)oxy)-carbonyl)amino)pentanedioic Acid]
reduction in binding affinity compared to 9 [1]: more than 150 fold

O=C(O)CC[C@H](NC(=O)N[C@@H](CCCCNC(=O)c1ccc(I)cc1F)C(=O)O)C(=O)O [compound 27, (S)-2-(3-((S)-5-(4-Iodo-2-fluorobenzamido)-1-carboxypentyl)ureido)pentanedioic Acid]
Ki ([1]; Ki): 0.023 nM and 0.02 nM

O=C(O)CC[C@H](OC(=O)N[C@@H](CCCCNC(=O)c1ccc(F)cc1)C(=O)O)C(=O)O [compound 13, (S)-2-((((S)-1-Carboxy-5-(4-fluorobenzamido)pentyl)-carbamoyl)oxy)pentanedioic Acid]
reduction in binding affinity compared to 9 [1]: 30 fold
Ki ([1]; Ki): 9.2 nM

O=C(O)CCC(OC(=O)NC(CCCCNC(=O)c1ccc(Br)cc1[18F])C(=O)O)C(=O)O (stereo not shown) [[^18F]23, 4-Bromo-2-[^18F]fluorobenzoyllysineoxypentanedioic acid (OPA) carbamate]
PSMA+ PC3 PIP tumor uptake on small animal PET imaging ([2]; male SCID mice with PSMA+ PC3 PIP and PSMA– PC3 flu xenografts): Intense and selective radiotracer uptake
uptake in salivary glands on imaging ([2]; mouse, in vivo): Neither [^18F]23 nor [^18F]24 demonstrated any uptake in salivary glands
PIP:blood ratio ([3]; 0.5 h postinjection): 13 and 13.5
PIP:flu ratio ([3]; 0.5 h postinjection): 28.7
PIP:kidney ratio ([3]; 0.5 h postinjection): 0.5
PIP:muscle ratio ([3]; 0.5 h postinjection): 93 and 93.3
biodistribution, PC-3 PIP tumor ([3]; 0.5 h postinjection): 63 % ID/g and 63.4 ± 7.16 % ID/g
biodistribution, PC-3 flu tumor ([3]; 0.5 h postinjection): 2.21 ± 0.19 % ID/g
biodistribution, bladder ([3]; 0.5 h postinjection): 2.84 ± 0.65 % ID/g
biodistribution, blood ([3]; 0.5 h postinjection): 4.69 ± 0.33 % ID/g
biodistribution, bone ([3]; 0.5 h postinjection): 0.89 ± 0.14 % ID/g
biodistribution, fat ([3]; 0.5 h postinjection): 1.02 ± 0.12 % ID/g
biodistribution, heart ([3]; 0.5 h postinjection): 1.72 ± 0.31 % ID/g
biodistribution, kidney ([3]; 0.5 h postinjection): 135 ± 23.0 % ID/g
biodistribution, large intestine ([3]; 0.5 h postinjection): 1.35 ± 0.35 % ID/g
biodistribution, liver ([3]; 0.5 h postinjection): 15.5 ± 1.57 % ID/g
biodistribution, lung ([3]; 0.5 h postinjection): 4.59 ± 0.78 % ID/g
biodistribution, muscle ([3]; 0.5 h postinjection): 0.68 ± 0.07 % ID/g
biodistribution, pancreas ([3]; 0.5 h postinjection): 1.45 ± 0.15 % ID/g
biodistribution, small intestine ([3]; 0.5 h postinjection): 1.51 ± 0.71 % ID/g
biodistribution, spleen ([3]; 0.5 h postinjection): 19.9 ± 7.80 % ID/g
biodistribution, stomach ([3]; 0.5 h postinjection): 1.08 ± 0.07 % ID/g
PIP:blood ratio ([3]; 1 h postinjection): 40 and 40.3
PIP:flu ratio ([3]; 1 h postinjection): 69.4
PIP:kidney ratio ([3]; 1 h postinjection): 0.5
PIP:muscle ratio ([3]; 1 h postinjection): 208 and 208.1
biodistribution, PC-3 PIP tumor ([3]; 1 h postinjection): 64.5 ± 7.71 % ID/g
biodistribution, PC-3 flu tumor ([3]; 1 h postinjection): 0.93 ± 0.19 % ID/g
biodistribution, bladder ([3]; 1 h postinjection): 5.11 ± 3.57 % ID/g
biodistribution, blood ([3]; 1 h postinjection): 1.60 ± 1.17 % ID/g
biodistribution, bone ([3]; 1 h postinjection): 0.48 ± 0.17 % ID/g
biodistribution, fat ([3]; 1 h postinjection): 0.79 ± 0.74 % ID/g
biodistribution, heart ([3]; 1 h postinjection): 0.79 ± 0.14 % ID/g
biodistribution, kidney ([3]; 1 h postinjection): 139 ± 23.7 % ID/g
biodistribution, large intestine ([3]; 1 h postinjection): 0.71 ± 0.35 % ID/g
biodistribution, liver ([3]; 1 h postinjection): 11.9 ± 2.95 % ID/g
biodistribution, lung ([3]; 1 h postinjection): 2.62 ± 0.30 % ID/g
biodistribution, muscle ([3]; 1 h postinjection): 0.31 ± 0.05 % ID/g
biodistribution, pancreas ([3]; 1 h postinjection): 0.80 ± 0.21 % ID/g
biodistribution, small intestine ([3]; 1 h postinjection): 1.67 ± 0.70 % ID/g
biodistribution, spleen ([3]; 1 h postinjection): 9.62 ± 5.53 % ID/g
biodistribution, stomach ([3]; 1 h postinjection): 0.67 ± 0.18 % ID/g
PIP:blood ratio ([3]; 2 h postinjection): 148 and 147.6
PIP:flu ratio ([3]; 2 h postinjection): 233.4
PIP:kidney ratio ([3]; 2 h postinjection): 0.7
PIP:muscle ratio ([3]; 2 h postinjection): 643 and 643.1
biodistribution, PC-3 PIP tumor ([3]; 2 h postinjection): 90.0 ± 13.6 % ID/g
biodistribution, PC-3 flu tumor ([3]; 2 h postinjection): 0.39 ± 0.01 % ID/g
biodistribution, bladder ([3]; 2 h postinjection): 4.22 ± 1.58 % ID/g
biodistribution, blood ([3]; 2 h postinjection): 0.61 ± 0.41 % ID/g
biodistribution, bone ([3]; 2 h postinjection): 0.20 ± 0.03 % ID/g
biodistribution, fat ([3]; 2 h postinjection): 0.88 ± 0.80 % ID/g
biodistribution, heart ([3]; 2 h postinjection): 0.35 ± 0.07 % ID/g
biodistribution, kidney ([3]; 2 h postinjection): 127 ± 37.1 % ID/g
biodistribution, large intestine ([3]; 2 h postinjection): 0.51 ± 0.30 % ID/g
biodistribution, liver ([3]; 2 h postinjection): 6.42 ± 1.06 % ID/g
biodistribution, lung ([3]; 2 h postinjection): 1.21 ± 0.14 % ID/g
biodistribution, muscle ([3]; 2 h postinjection): 0.14 ± 0.02 % ID/g
biodistribution, pancreas ([3]; 2 h postinjection): 0.37 ± 0.07 % ID/g
biodistribution, small intestine ([3]; 2 h postinjection): 0.52 ± 0.17 % ID/g
biodistribution, spleen ([3]; 2 h postinjection): 5.69 ± 2.14 % ID/g
biodistribution, stomach ([3]; 2 h postinjection): 0.67 ± 0.72 % ID/g
PIP:blood ratio ([3]; 4 h postinjection): 240 and 240.1
PIP:flu ratio ([3]; 4 h postinjection): 461.5
PIP:kidney ratio ([3]; 4 h postinjection): 1.4
PIP:muscle ratio ([3]; 4 h postinjection): 792 and 791.9
biodistribution, PC-3 PIP tumor ([3]; 4 h postinjection): 74 % ID/g and 74.4 ± 9.19 % ID/g
biodistribution, PC-3 flu tumor ([3]; 4 h postinjection): 0.16 ± 0.03 % ID/g
biodistribution, bladder ([3]; 4 h postinjection): 3.30 ± 3.03 % ID/g
biodistribution, blood ([3]; 4 h postinjection): 0.31 ± 0.09 % ID/g
biodistribution, bone ([3]; 4 h postinjection): 0.09 ± 0.05 % ID/g
biodistribution, fat ([3]; 4 h postinjection): 0.53 ± 0.27 % ID/g
biodistribution, heart ([3]; 4 h postinjection): 0.14 ± 0.08 % ID/g
biodistribution, kidney ([3]; 4 h postinjection): 54.5 ± 22.2 % ID/g
biodistribution, large intestine ([3]; 4 h postinjection): 0.81 ± 0.15 % ID/g
biodistribution, liver ([3]; 4 h postinjection): 2.95 ± 1.97 % ID/g
biodistribution, lung ([3]; 4 h postinjection): 0.58 ± 0.32 % ID/g
biodistribution, muscle ([3]; 4 h postinjection): 0.09 ± 0.07 % ID/g
biodistribution, pancreas ([3]; 4 h postinjection): 0.13 ± 0.03 % ID/g
biodistribution, small intestine ([3]; 4 h postinjection): 0.23 ± 0.05 % ID/g
biodistribution, spleen ([3]; 4 h postinjection): 1.68 ± 1.03 % ID/g
biodistribution, stomach ([3]; 4 h postinjection): 0.12 ± 0.07 % ID/g
tumor/kidney ratio ([3]; at 2–4 h): approximately 1
PSMA– PC3 flu tumor uptake ([3]; mouse, in vivo): no specific uptake
defluorination in vivo (from bone uptake) ([3]; mouse, in vivo): lack of significant defluorination in vivo

O=C(O)CC[C@H](OC(=O)N[C@@H](CCCCNC(=O)c1ccc(I)cc1F)C(=O)O)C(=O)O [compound 24]
decrease in potency compared with the corresponding ureas 26 and 27 [1]: < 10 fold
Ki [1]: 0.21 nM

O=C(O)CC[C@H](OC(=O)N[C@@H](CCCCNC(=O)c1ccc(Br)cc1F)C(=O)O)C(=O)O [compound 23, (S)-2-((((S)-5-(4-Bromo-2-fluorobenzamido)-1-carboxypentyl)carbamoyl)oxy)pentanedioic Acid]
decrease in potency compared with the corresponding ureas 26 and 27 [1]: < 10 fold
Ki ([1]; Ki): 0.11 nM

O=C(O)CC[C@H](NC(=O)N[C@@H](CCCCNC(=O)c1ccc(Br)cc1F)C(=O)O)C(=O)O [compound 26, (S)-2-(3-((S)-5-(4-Bromo-2-fluorobenzamido)-1-carboxypentyl)ureido)pentanedioic Acid]
Ki ([1]; Ki): 0.036 nM and 0.04 nM
